Six compounds from ChEMBL document CHEMBL4811244, “Design and synthesis of 1H-pyrazolo[3,4-b]pyridines targeting mitogen-activated protein kinase kinase 4 (MKK4) - A promising target for liver regeneration” (Eur J Med Chem, 2021) can be followed below.

pIC50, pKd: −log10 of the molar value.

The target in test [1] is T1, Mitogen-activated protein kinase kinase kinase kinase 5 (Homo sapiens, UniProt Q9Y4K4). Put plainly: Binding affinity to wild-type human partial length MAP4K5 (M1 to P297 residues) expressed in bacterial expression system assessed as residual binding level at 100 nM by Kinomescan method relative to control.
Target sequence in this assay (Q9Y4K4 whole entry, looked up, the tested form may be a part): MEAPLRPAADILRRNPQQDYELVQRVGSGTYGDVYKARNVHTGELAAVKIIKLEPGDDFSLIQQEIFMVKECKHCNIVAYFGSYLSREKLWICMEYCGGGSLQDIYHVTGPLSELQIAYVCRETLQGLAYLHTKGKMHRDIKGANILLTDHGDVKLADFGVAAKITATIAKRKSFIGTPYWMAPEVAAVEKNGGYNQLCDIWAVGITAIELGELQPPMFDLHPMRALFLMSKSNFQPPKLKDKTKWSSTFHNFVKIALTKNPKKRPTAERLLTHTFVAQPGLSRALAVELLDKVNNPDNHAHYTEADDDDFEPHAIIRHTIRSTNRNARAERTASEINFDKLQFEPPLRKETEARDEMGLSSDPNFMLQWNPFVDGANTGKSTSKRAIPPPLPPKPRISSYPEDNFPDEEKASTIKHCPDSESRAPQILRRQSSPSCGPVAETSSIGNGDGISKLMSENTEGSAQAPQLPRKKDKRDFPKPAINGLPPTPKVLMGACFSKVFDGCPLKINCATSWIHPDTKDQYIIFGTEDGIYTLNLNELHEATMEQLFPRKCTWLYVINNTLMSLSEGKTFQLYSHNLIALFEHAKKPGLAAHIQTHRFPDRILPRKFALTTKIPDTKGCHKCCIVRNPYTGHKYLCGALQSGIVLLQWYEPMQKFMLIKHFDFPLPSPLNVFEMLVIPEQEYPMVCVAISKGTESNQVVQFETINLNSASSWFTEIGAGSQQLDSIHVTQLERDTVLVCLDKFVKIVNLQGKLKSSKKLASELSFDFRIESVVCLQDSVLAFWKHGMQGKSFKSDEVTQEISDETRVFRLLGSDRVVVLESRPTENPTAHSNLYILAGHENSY
Test [2] deals with T2, Dual specificity mitogen-activated protein kinase kinase 7 (Homo sapiens) (UniProt O14733).
T2 sequence (whole entry): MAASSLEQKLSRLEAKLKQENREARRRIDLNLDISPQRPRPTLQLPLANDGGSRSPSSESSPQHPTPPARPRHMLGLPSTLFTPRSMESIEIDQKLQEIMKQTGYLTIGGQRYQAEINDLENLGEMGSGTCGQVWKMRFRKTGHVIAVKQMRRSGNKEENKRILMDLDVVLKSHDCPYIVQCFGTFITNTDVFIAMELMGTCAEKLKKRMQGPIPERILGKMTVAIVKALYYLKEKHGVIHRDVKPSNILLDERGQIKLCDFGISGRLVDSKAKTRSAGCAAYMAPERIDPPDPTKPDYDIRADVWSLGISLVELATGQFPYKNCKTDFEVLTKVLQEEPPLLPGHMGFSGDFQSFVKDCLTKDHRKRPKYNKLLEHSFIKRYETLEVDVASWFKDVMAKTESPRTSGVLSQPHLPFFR
The experiment in a line: Binding affinity to wild-type human full length MKK7 (M1 to R419 residues) expressed in mammalian expression system assessed as residual binding level at 100 nM by Kinomescan method relative to control.

Test [3] deals with T3, Mitogen-activated protein kinase kinase kinase 20 (Homo sapiens, UniProt Q9NYL2). The experiment in a line: Binding affinity to wild-type human partial length ZAK (M1 to L331 residues) expressed in bacterial expression system assessed as residual binding level at 100 nM by Kinomescan method relative to control.
Target sequence in this assay (Q9NYL2 2-800 limits assumed): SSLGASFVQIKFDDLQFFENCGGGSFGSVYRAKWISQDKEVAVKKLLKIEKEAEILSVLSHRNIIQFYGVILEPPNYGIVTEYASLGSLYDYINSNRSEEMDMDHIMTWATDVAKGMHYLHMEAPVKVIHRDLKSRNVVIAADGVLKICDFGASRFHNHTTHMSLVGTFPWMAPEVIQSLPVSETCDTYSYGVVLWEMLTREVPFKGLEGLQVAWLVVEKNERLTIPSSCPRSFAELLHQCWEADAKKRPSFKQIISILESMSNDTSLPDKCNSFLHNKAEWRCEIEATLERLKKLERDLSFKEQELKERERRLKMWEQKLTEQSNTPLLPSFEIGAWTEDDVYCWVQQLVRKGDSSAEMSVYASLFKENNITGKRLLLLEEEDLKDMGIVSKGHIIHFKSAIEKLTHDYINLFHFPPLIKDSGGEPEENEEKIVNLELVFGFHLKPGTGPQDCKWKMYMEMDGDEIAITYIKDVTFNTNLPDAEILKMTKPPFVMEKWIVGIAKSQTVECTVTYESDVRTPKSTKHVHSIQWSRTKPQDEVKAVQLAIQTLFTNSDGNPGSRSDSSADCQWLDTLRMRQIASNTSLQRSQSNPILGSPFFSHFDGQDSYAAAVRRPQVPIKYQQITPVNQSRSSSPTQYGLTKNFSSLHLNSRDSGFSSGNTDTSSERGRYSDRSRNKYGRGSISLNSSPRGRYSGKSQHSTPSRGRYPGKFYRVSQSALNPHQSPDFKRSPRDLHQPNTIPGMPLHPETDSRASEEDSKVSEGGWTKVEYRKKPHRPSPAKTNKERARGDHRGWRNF
In test [4] the target is T4, Dual specificity mitogen-activated protein kinase kinase 4 (Homo sapiens, UniProt P45985).
T4 sequence (P45985 whole entry): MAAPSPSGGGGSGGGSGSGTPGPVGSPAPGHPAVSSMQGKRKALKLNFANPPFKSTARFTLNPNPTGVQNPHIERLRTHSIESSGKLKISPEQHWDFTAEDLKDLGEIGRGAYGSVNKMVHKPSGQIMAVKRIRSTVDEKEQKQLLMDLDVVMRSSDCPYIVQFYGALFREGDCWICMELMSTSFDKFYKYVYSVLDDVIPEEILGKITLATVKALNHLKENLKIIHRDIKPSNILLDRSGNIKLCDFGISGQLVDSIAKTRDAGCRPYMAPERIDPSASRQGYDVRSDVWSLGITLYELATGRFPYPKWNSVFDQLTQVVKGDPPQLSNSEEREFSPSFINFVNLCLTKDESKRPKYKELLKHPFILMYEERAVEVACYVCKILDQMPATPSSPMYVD
Put plainly: Inhibition of MKK4 (unknown origin) by PanQinase assay.

The target of test [5] is Serine/threonine-protein kinase B-raf (Homo sapiens, UniProt P15056). The experiment in a line: Binding affinity to wild-type human partial length BRAF (S429 to E741 residues) expressed in mammalian expression system by Kinomescan method.
Sequence of Serine/threonine-protein kinase B-raf (P15056 whole entry, the tested form may be a part): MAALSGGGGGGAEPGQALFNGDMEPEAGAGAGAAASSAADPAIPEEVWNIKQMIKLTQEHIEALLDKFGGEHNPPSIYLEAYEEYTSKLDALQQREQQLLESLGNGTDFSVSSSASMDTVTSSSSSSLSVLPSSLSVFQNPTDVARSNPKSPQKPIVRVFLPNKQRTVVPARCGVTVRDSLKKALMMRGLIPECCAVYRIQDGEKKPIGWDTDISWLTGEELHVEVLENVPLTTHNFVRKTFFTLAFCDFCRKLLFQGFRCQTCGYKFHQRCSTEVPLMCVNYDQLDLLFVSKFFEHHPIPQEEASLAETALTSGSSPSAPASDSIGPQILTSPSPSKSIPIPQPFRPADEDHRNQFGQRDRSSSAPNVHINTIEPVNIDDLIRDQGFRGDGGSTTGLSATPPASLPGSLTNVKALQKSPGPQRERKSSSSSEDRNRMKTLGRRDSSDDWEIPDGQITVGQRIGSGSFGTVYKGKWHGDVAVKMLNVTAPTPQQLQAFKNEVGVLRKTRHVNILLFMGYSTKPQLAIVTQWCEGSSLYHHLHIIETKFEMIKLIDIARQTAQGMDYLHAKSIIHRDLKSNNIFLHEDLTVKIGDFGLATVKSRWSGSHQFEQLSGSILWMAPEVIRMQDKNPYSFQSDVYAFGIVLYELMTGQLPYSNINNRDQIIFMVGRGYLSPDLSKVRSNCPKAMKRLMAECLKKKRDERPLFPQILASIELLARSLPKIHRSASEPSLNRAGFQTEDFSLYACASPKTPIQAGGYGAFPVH
For test [6], the target named is Mitogen-activated protein kinase 8 (Homo sapiens, UniProt P45983). Put plainly: Binding affinity to wild-type human full length JNK1 (M1 to Q384 residues) expressed in mammalian expression system by Kinomescan method.
Sequence of Mitogen-activated protein kinase 8 (P45983 whole entry, the tested form may be a part): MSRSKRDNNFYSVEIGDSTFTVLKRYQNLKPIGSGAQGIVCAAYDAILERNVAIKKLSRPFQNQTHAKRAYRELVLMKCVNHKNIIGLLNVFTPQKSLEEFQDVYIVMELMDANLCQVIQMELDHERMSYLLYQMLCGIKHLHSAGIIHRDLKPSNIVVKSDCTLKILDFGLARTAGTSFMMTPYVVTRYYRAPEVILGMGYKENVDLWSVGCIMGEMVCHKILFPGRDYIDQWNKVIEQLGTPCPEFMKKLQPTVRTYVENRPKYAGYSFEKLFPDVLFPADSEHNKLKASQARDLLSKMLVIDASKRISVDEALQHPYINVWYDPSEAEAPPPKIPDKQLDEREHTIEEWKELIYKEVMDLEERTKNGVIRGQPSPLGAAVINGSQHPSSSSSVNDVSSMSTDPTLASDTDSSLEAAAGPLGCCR
The target of test [7] is T1, Mitogen-activated protein kinase kinase kinase kinase 5. Put plainly: Binding affinity to wild-type human partial length MAP4K5 (M1 to P297 residues) expressed in bacterial expression system by Kinomescan method. An outline of the steps:
(§1)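 Dissociation constants (Kd, nM) were determined by KINOMEscan competition-binding assay, in duplicate.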
Target sequence in this assay (Q9Y4K4 whole entry, the tested form may be a part): as the sequence (Q9Y4K4 whole entry, looked up, the tested form may be a part) above

The target in test [8] is T5, Dual specificity mitogen-activated protein kinase kinase 7 (Homo sapiens, UniProt O14733).
T5 sequence (O14733 whole entry): T2 sequence (whole entry)
Put plainly: Binding affinity to wild-type human full length MKK7 (M1 to R419 residues) expressed in mammalian expression system by Kinomescan method. The method, boiled down: as §1

The target of test [9] is T3, Mitogen-activated protein kinase kinase kinase 20. The experiment in a line: Binding affinity to wild-type human partial length ZAK (M1 to L331 residues) expressed in bacterial expression system by Kinomescan method. The method, boiled down:
as §1
Target sequence in this assay (Q9NYL2 whole entry, the tested form may be a part): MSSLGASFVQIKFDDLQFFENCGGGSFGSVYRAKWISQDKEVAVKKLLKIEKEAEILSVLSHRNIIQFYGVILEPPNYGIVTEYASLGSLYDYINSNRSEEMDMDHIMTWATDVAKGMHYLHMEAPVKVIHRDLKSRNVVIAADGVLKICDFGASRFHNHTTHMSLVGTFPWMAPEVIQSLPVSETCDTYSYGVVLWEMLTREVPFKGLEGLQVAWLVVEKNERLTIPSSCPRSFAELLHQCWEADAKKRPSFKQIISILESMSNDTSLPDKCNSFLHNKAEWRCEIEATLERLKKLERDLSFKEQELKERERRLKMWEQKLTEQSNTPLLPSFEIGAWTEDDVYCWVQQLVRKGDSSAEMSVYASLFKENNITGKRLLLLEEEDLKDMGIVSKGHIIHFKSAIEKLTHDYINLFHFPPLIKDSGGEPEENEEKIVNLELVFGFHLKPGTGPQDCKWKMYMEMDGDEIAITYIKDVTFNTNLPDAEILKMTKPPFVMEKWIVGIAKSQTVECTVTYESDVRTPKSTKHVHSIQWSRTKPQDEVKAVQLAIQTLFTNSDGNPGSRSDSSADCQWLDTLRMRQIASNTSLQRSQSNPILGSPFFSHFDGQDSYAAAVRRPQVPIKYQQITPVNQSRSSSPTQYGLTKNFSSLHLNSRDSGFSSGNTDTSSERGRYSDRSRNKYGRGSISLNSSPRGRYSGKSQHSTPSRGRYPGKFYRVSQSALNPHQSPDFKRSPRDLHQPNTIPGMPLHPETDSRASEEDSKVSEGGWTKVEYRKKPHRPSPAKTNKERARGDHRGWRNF

For the compound `CCCS(=O)(=O)Nc1ccc(F)c(C(=O)c2n[nH]c3ncc(-c4ccc(S(N)(=O)=O)cc4)cc23)c1F`, the values for the Activity in test [1], in [2] and in test [3] were 100%, 98% and 91%, respectively. This compound gave a pIC50 in [4] of 7.05.

With `Nc1ccc(-c2cnc3[nH]nc(C(=O)c4c(F)ccc(NS(=O)(=O)Cc5ccccc5)c4F)c3c2)cc1`, the figures for the Activity in [1], in test [2] and in test [3] were 1.4%, 100% and 1.8%, respectively. The pKd is 6.21 in [5]; 6.85 in test [6]; 8.24 in test [7]; 5.30 in test [8]; 8.02 in test [9].

Regarding `CCCS(=O)(=O)Nc1ccc(F)c(C(=O)c2n[nH]c3ncc(-c4ccc(S(=O)(=O)NC(C)=O)cc4)cc23)c1F`, the Activity in [1] came out at 67%; in [2], 71%; in test [3], 38%. For the same compound, in test [4], the pIC50 was 7.54.

As for `CCCS(=O)(=O)Nc1ccc(F)c(C(=O)c2n[nH]c3ncc(-c4ccc(F)cc4C)cc23)c1F`, the Activity in test [1] came to 55%; in test [2], 100%; in test [3] it was 65%.

`CCCS(=O)(=O)Nc1ccc(F)c(C(=O)c2n[nH]c3ncc(-c4ccccc4N)cc23)c1F`: the Activity in test [1] amounted to 73%; in [2], 95%; in test [3] it was 40%.

For `CCCS(=O)(=O)Nc1ccc(F)c(C(=O)c2n[nH]c3ncc(-c4cccc(N)c4)cc23)c1F`, the Activity in test [1] is 3.8%; in test [2], 86%; in test [3], 2.3%.
